In experiment [1] the target is Glutamate receptor ionotropic, AMPA (Rattus norvegicus, UniProt P19490+P19491+P19492+P19493). In words: Displacement of [3H]AMPA from AMPA receptor in Sprague-Dawley rat brain cortical synaptic membranes after 1 hr by liquid scintillation counting. Summed up: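 Radioligand displacement in rat cortical membranes: [3H]AMPA labelled AMPA receptors and [3H]KA labelled kainate receptors. Results are reported as IC50 for displacement of the radioligand.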

Experiment [2] concerns the target Glutamate NMDA receptor. In words: Displacement of [3H]CGP39653 from NMDA receptor in Sprague-Dawley rat brain cortical synaptic membranes after 1 hr by liquid scintillation counting v. Summed up: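 Competition binding on rat cortical membranes, with [3H]CGP39653 labelling NMDA receptor sites. Ki values were derived and expressed as mean pKi ± SEM from three independent experiments. Hill coefficients were also determined.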

Experiment [3] relates to kainate receptor (Rattus norvegicus). In words: Displacement of [3H]KAIN from kainate receptor in Sprague-Dawley rat brain cortical synaptic membranes at 100 uM after 1 hr by liquid scintillation counting.
Experiment [4] addresses kainate receptor (Rattus norvegicus). In words: Displacement of [3H]KAIN from kainate receptor in Sprague-Dawley rat brain cortical synaptic membranes after 1 hr by liquid scintillation counting.
The target of experiment [5] is Glutamate receptor ionotropic, AMPA (Rattus norvegicus) (UniProt P19491+P19492+P19493+P19490). The experiment in a line: Displacement of [3H]AMPA from AMPA receptor in Sprague-Dawley rat brain cortical synaptic membranes at 100 uM after 1 hr by liquid scintillation counting. Summed up: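 In rat cortical membrane binding, test compounds were applied at a single concentration of 100 µM. Percent displacement of bound [3H]AMPA (AMPA sites) or [3H]KA (kainate sites) was recorded.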

The target of experiment [6] is Glutamate NMDA receptor. In words: Displacement of [3H]CPP from NMDA receptor in Sprague-Dawley rat brain cortical synaptic membranes after 1 hr by liquid scintillation counting v.

For the molecule `N[C@H](C/C=C/c1ccccc1C(=O)O)C(=O)O`, the IC50 in experiment [1] and in experiment [4] was above 100 µM each time. Moreover, the inhibition constant (Ki) in experiment [2] was above 100 µM. The inhibition in experiment [3] and in experiment [5] was 5% in each case.
In the case of `N[C@H](C/C=C/c1cscc1C(=O)O)C(=O)O`, the IC50 in experiment [1] and in experiment [4] was above 100 µM in each case. In experiment [2], this molecule returned a Ki of 52 µM. Moreover, the inhibition in experiment [3] and in experiment [5] was 5% each time.
As to `N[C@H](CCCc1cscc1C(=O)O)C(=O)O`, the IC50 in experiment [1] and in experiment [4] was above 100 µM in each case. The affinity in experiment [2] corresponds to a Ki of 14 µM. Also, the inhibition in experiment [3] and in experiment [5] was 5% each time.
Turning to `N[C@H](CCCc1ccccc1C(=O)O)C(=O)O`, the IC50 in experiment [1] and in experiment [4] was above 100 µM throughout. In addition, affinity in experiment [2] was put at a Ki of 32 µM. For the same molecule, the inhibition in experiment [3] and in experiment [5] was 5% in each case.
With `N[C@H](CCCC(=O)O)C(=O)O`, the Ki in experiment [6] amounted to 13 µM.

Values taken from ChEMBL document CHEMBL3232978, “Efficient synthesis of novel glutamate homologues and investigation of their affinity and selectivity profile at ionotropic glutamate receptors” (Bioorg Med Chem Lett, 2014).
